From PubChem
TRPC6 act – mouse TRPC6 channel activators, primary screen, cell-based, HEK293, membrane potential dye. HEK293-TRPC6 membrane potential dye fluorescence; stronger effect = higher value. actives 0.13% (n = 310,000). B-score at 10 µM. Short transient receptor potential channel 6 (Mus musculus), Q61143;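 active = B-score of the integrated fluorescence ratio above library mean plus 3 SD, and starting fluorescence ratio within library mean plus 5 SD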;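 also: higher score means more depolarization so channel activation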
TRPC4 act – activators of mouse TRPC4 channel, primary screen, Fluo4 calcium, HEK293 TRPC4beta/mu-opioid cells | AID 2237, 2010 | Fluo4 calcium fluorescence; stronger effect = higher value | B-score at 10 µM | actives 0.49% (n = 310,000);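 active = B-score above 5 SD of library B-scores, and initial fluorescence ratio not above library mean plus 5 SD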;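 also: positive B-score marks a calcium rise read as TRPC4 activation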
Target sequence (Q9QUQ5 whole entry, looked up): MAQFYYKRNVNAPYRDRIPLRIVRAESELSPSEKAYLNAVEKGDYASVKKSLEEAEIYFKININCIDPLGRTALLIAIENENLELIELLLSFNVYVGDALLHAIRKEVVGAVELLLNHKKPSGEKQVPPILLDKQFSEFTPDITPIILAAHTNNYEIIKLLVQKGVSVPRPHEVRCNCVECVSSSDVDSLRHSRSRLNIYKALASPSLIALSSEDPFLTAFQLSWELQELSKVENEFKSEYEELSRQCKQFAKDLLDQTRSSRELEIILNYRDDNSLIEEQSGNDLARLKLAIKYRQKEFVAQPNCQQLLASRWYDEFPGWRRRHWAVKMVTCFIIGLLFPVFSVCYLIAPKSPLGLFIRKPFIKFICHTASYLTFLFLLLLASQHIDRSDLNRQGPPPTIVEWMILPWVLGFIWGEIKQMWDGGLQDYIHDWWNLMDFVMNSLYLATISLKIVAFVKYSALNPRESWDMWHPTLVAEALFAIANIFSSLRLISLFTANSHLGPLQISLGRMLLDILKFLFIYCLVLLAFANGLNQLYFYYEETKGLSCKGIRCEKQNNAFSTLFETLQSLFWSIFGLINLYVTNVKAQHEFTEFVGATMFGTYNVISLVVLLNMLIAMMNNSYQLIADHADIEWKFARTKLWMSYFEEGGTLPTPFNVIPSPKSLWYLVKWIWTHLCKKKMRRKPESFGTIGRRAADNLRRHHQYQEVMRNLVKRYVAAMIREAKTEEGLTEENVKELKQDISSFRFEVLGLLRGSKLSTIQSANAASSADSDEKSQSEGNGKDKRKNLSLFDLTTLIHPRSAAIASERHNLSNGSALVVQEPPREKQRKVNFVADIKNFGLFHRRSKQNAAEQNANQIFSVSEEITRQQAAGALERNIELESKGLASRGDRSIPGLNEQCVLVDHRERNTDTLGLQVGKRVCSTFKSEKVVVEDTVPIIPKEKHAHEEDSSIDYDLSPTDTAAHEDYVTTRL
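Technique: kinetic Fluo4 calcium fluorescence; Test system: TRPC4beta and mu-opioid receptor HEK293 stable cells; Measure: B-scored integrated calcium fluorescence ratio; Benchmarks: low control buffer alone, high control maximal DAMGO; Schedule: 45 min room-temperature Fluo4 loading, 110 s read.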
TRPC6 inh – mouse TRPC6 channel inhibitors, primary screen, cell-based, HEK293, membrane potential dye; B-score at 10 µM; Short transient receptor potential channel 6 (Mus musculus), Q61143; ACh-evoked depolarization; stronger effect = lower value; actives 1.1% (n = 310,000);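 active = B-score under library mean minus 3 SD, initial fluorescence not abnormally high, positive integrated signal ratio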;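 also: B-score derived from integrated fluorescence ratio over the kinetic read; more negative B-score means stronger inhibition of depolarization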
TRPC4 inh – inhibitors of mouse TRPC4 channel, primary screen, Fluo4 calcium, HEK293 TRPC4beta/mu-opioid cells | Short transient receptor potential channel 4 (Mus musculus), Q9QUQ5 | DAMGO-evoked Fluo4 calcium flux; stronger effect = lower value | B-score at 10 µM | actives 0.39% (n = 300,000) | AID 2247, 2010;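 active = B-score over 3 SD under the library average, no early fluorescence shift, positive overall ratio signal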
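Signal: kinetic Fluo4 fluorescence imaging of calcium influx. Material: stable TRPC4beta/mu-opioid receptor HEK293 cells. Probe or stimulus: DAMGO in two steps, submaximal then maximal.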
TRPC4 potent – positive allosteric modulators of TRPC4, primary screen, cell-based, mouse TRPC4beta, HEK293 mu-opioid, Fluo-4 calcium; Short transient receptor potential channel 4 (Mus musculus), Q9QUQ5; B-score at 10 µM; actives 0.42% (n = 310,000); AID 2227, 2009; DAMGO EC20, Fluo-4 Ca2+ flux; stronger effect = higher value;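 active = B-score of calcium response area above 5 SD of library B-scores, with initial fluorescence ratio within 5 SD of library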
Each line names hits and unclear results; the compound was inactive in the other large screens. This is a sample that favours compounds with a hit; in the whole collection about 2.3% have one here.

COc1ccccc1-c1cc(C(=O)N2CCN(c3ccccc3OC)CC2)no1	TRPC4 inh -6
O=C(C[n+]1cc(-c2ccccc2)n2c1CCC2)N1c2ccccc2Sc2ccccc21	TRPC6 inh -5.46
O=[N+]([O-])c1ccc(/C=N/Nc2nc(N3CCCCC3)nc(N3CCCCC3)n2)o1	TRPC4 potent 22
O=C1C=C(O)CC(c2ccc(Cl)c(Cl)c2)C1 (stereo unspecified)	TRPC4 potent 11
Cc1ccc(C(CC(=O)c2ccco2)SCCO)cc1 (stereo unspecified)	none
CC(=O)N(c1ccc(Cl)cc1)c1c[nH]c2ccccc12	TRPC4 inh -6
COc1ccc(C2NC(=O)Cc3cc(OC)c(OC)cc32)cc1OC (stereo unspecified)	none
c1ccc(-c2ccc(-c3ccccn3)nn2)nc1	TRPC6 inh -11.1
NCCOc1ccc(C23CC4CC(CC(C4)C2)C3)cc1	none
COc1cccc(CNC(=O)COC(=O)CN(C)S(=O)(=O)c2ccc(NC(C)=O)cc2)c1	none
Cc1cc(C)c2c(=O)n(CC(=O)NCCCN3CCN(c4ccccc4F)CC3)sc2n1	TRPC4 inh -5
CC(C)CCN1CCN(CCCc2ccccc2)CC1CCO (stereo unspecified)	none
CCOC(=O)Cc1csc(NC(=O)NC2(C(F)(F)F)Oc3ccc(Cl)cc3O2)n1 (stereo unspecified)	none
Cn1c(=O)oc2cc(S(=O)(=O)CCC(=O)N3CCN(c4ccccc4)CC3)ccc21	none
Cc1cc([N+](=O)[O-])ccc1NCc1ccccc1	TRPC4 inh -7
CCC(c1nnnn1Cc1ccc(OC)cc1)N1CCN(C(=O)c2ccco2)CC1 (stereo unspecified)	none
CCOc1ccccc1C1CC(=O)Nc2cc(OC)c(OC)c(OC)c21 (stereo unspecified)	none
Cc1cc(C)n2nc(C(=O)OC(C)C(=O)c3ccccc3)nc2n1 (stereo unspecified)	none
Cc1cc(Oc2ccc(C(C)(C)C)cc2)nc(N2CCOCC2)n1	TRPC4 potent 18
COc1ccc(NC(=O)Cn2nnc(-c3ccccc3NS(=O)(=O)c3ccccc3)n2)cc1	none
Cc1cccc(C(=O)NCCN(C)C)c1	TRPC4 act 73
O=C(NC(=S)NNC(=O)[C@H]1C[C@@H]1c1ccccc1)c1cccc(F)c1	TRPC4 act 211
Cc1cc(NC(=O)CC(C)C)c(=O)n(Cc2ccccc2F)c1	none
CCn1cc(S(=O)(=O)c2ccc(C)cc2)c(=O)c2cc(F)c(N3CCN(C)CC3)cc21	none
CC(=O)c1c(C)nn(CC(=O)NC2CCCN(Cc3ccc(CC(C)C)cc3)C2)c1C (stereo unspecified)	TRPC4 act 111
O=C(Nc1ccncc1)c1ccc(Cl)c(S(=O)(=O)N2CCc3ccccc32)c1	TRPC4 act 95
O=C(CCCN1C(=O)c2cccc3cccc(c23)C1=O)Nc1nccs1	none
Cc1ccc(SCc2cc(=O)n3ccsc3n2)c(C)c1	none
CCCCn1cnc2c(c(-c3ccccc3)c(-c3ccccc3)n2Cc2ccco2)c1=N	TRPC6 inh -7.52
CCc1nc(CN2CCCC(C(=O)c3ccc4c5c(cccc35)CC4)C2)c(C)[nH]1 (stereo unspecified)	TRPC4 act 116
CCCc1c(O)nc(SCCN(CCC)CCC)[nH]c1=O	TRPC4 act 49, TRPC4 potent 19
NC1=NC2=C(CCCC2)C2(CCCCC2)S1	TRPC4 inh -6
COc1ccccc1NC(=O)Cc1ccc(-c2ccccc2)cc1	none
Cc1[nH]c2ccccc2c1C(c1ccncc1)N1CCN(c2ccccn2)CC1 (stereo unspecified)	TRPC4 act 49
CSc1ccccc1NC(=O)CSc1nnc(COc2ccccc2)o1	none
CC(C)Cc1cc(CN2CCCC(CO)(Cc3cccc(Cl)c3)C2)[nH]n1 (stereo unspecified)	TRPC4 inh -10
Cc1ccc(NS(=O)(=O)c2ccc(NC(=O)c3ccccc3C(=O)O)cc2)cc1C	none
COc1ccc(NC(=O)c2ccc(C)cc2Cl)c([N+](=O)[O-])c1	none
CCN(CC)CCN(C(=O)c1ccc(Br)s1)c1nc2cc3c(cc2s1)OCCO3	none
COc1ccc(C2NC(=O)NC(O)(C(F)(F)F)C2C(=O)c2ccccc2)cc1OC (stereo unspecified)	none
O=C(COc1cccc(Cl)c1)NNC(=S)Nc1ccccc1	none
Cc1ccc(-n2cc(CNCCCn3ccnc3C)c(-c3ccc(F)cc3)n2)cc1	none
Cc1ccc(-n2cc(CNC(C)Cn3cncn3)c(-c3ccc(F)cc3)n2)cc1 (stereo unspecified)	TRPC4 act 64
COc1ccc(-n2nc(C(=O)NCC(=O)NCCCN3CC(C)CC(C)C3)c3ccccc3c2=O)cc1Cl (stereo unspecified)	TRPC4 act 128
O=c1[nH]ncc(N2CCN(C(c3ccccc3)c3ccccc3)CC2)c1Cl	TRPC4 inh -9
Cc1onc(-c2c(F)cccc2Cl)c1C(=O)N1CCN(c2ncc(Br)cn2)CC1	TRPC4 act 86
COC(=O)c1ccc(CN2CCCC(C(=O)Nc3ccc(-c4ccn[nH]4)cc3)C2)cc1 (stereo unspecified)	TRPC4 act 50
CCOC(=O)c1c(-c2cccc(C)c2)csc1NC(=O)C1CC=CCC1C(=O)O (stereo unspecified)	TRPC4 inh -6
COC(=O)c1ccc(NC(=O)C2CCCN(S(C)(=O)=O)C2)cc1 (stereo unspecified)	none
Cc1ccc2[nH]c(=O)c(C(c3nnnn3CCc3ccccc3)N3CCOCC3)cc2c1 (stereo unspecified)	none
CCOC(=O)c1c(-c2ccc(C)cc2)csc1NC(=O)C1CC=CCC1C(=O)O (stereo unspecified)	none
O=c1[nH]c2ccc(S(=O)(=O)N3CCCCC3)cc2o1	none
CN1CCN(S(=O)(=O)c2ccc(Cl)cc2)CC1	TRPC4 act 48
O=C(Nc1nc(-c2cccs2)cs1)c1ccc(Cl)cc1	none
OCC1(Cc2ccccc2)CCCN(Cc2cnn(-c3ccccc3)c2)C1 (stereo unspecified)	TRPC4 inh -7
COc1ccc(CCNC(=O)c2cc3sc(Cl)cc3n2C)cc1OC	none
CCOC(=O)c1c(C)n(-c2ccccc2)c2ccc(O)cc12	none
COc1ccc(/C=C/CN2CCC(Oc3ccc(C(=O)N4CCCCC4)cc3)CC2)cc1	none
O=c1oc2ccccc2nc1/C=C(\O)c1ccccc1	none
Cc1cc(C(=O)COc2cccnc2[N+](=O)[O-])c(C)n1Cc1cccs1	none
COc1ccc(NC(=O)c2c(NC(=O)CNCc3ccco3)sc3c2CCC3)cc1	none
CC1(C)CC(=O)C(/C=N/n2c(C(F)(F)F)nc3ccccc3c2=O)=C(O)C1	none
